# Screens: PubChem BioAssay, several laboratories
# TDP2 absorb = human TDP2 enzyme inhibitors, primary screen, biochemical, epi absorbance, recombinant enzyme; Tyrosyl-DNA phosphodiesterase 2 (Homo sapiens), O95551; 370,000 compounds, 0.34% hits; inhibition, % at 12.8 µM; T5PNP hydrolysis, p-nitrophenol absorbance 415 nm;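 active = inhibition above the mean of all tested compounds plus 3 SD, set per campaign, cut at about 25% in these data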;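 also: 0% = DMSO with enzyme and 100% = buffer with substrate but no TDP2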
#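 Test system: human TDP2 enzyme; Input: 120 nM TDP2 per well; Buffer or medium: Mg2+-containing Tris-HCl buffer, pH 7.5; Reagent: 5 mM T5PNP; Dosing: 12.8 µM single point, 1% DMSO; Incubation: reaction 2 h, 37 °C; Detection: p-Nitrophenol epi absorbance; Read-out: % inhibition relative to enzyme-containing and enzyme-free wells; Replicates: single well per compound.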
# MBD2 DNA inh = inhibitors of MBD2 binding to methylated DNA, primary screen, biochemical, TR-FRET, DNA-binding domain, human. Methyl-CpG-binding domain protein 2 (Homo sapiens), Q9UBB5. MBD2 binding to methylated oligonucleotide. inhibition, % at 4.4 µM. 370,000 compounds, 0.31% hits. AID 686964, 2013; in the data active = inhibition above about 13%
# CASP6 VEID inh = human caspase-6 inhibitors, primary screen, biochemical, VEID-R110 fluorescence, single point, set 2 | P55212 | purified caspase-6, Z-VEID-R110 cleavage fluorescence | inhibition, % at 12.5 µM | 350,000 compounds, 0.53% hits | AID 686996, 2013;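 active = mean inhibition across replicates at least about 35%, with every replicate also reaching that limit, limit read from the data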;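 also: 0% = median of neutral control wells and 100% = no fluorescence left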
# LEDGF integ inh = blockers of LEDGF/p75-dependent integrase strand transfer – biochemical, TR-FRET, high throughput, primary screen | HIV-1 integrase (with human LEDGF/p75) | TR-FRET IN-LEDGF/p75 DNA integration, Eu/Cy5 | inhibition, % at 3.7 µM | 370,000 compounds, 0.64% hits | AID 743269, 2014;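 active = inhibition above the screen-wide mean plus 3 SD, cut at about 13% in these data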;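 also: signal is the Cy5 over europium emission ratio at 671 and 618 nm; 0% = plate median of compound wells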
# NSD2 HMT inh = NSD2 histone methyltransferase inhibitors, primary screen, biochemical, AlphaScreen, single concentration, set 2; Histone-lysine N-methyltransferase NSD2 (Homo sapiens), O96028; NSD2 peptide methylation, 120 min; inhibition, % at 12.5 µM; 310,000 compounds, 0.54% hits; in the data active = inhibition above about 50%
# Target sequence (O96028 whole entry, looked up): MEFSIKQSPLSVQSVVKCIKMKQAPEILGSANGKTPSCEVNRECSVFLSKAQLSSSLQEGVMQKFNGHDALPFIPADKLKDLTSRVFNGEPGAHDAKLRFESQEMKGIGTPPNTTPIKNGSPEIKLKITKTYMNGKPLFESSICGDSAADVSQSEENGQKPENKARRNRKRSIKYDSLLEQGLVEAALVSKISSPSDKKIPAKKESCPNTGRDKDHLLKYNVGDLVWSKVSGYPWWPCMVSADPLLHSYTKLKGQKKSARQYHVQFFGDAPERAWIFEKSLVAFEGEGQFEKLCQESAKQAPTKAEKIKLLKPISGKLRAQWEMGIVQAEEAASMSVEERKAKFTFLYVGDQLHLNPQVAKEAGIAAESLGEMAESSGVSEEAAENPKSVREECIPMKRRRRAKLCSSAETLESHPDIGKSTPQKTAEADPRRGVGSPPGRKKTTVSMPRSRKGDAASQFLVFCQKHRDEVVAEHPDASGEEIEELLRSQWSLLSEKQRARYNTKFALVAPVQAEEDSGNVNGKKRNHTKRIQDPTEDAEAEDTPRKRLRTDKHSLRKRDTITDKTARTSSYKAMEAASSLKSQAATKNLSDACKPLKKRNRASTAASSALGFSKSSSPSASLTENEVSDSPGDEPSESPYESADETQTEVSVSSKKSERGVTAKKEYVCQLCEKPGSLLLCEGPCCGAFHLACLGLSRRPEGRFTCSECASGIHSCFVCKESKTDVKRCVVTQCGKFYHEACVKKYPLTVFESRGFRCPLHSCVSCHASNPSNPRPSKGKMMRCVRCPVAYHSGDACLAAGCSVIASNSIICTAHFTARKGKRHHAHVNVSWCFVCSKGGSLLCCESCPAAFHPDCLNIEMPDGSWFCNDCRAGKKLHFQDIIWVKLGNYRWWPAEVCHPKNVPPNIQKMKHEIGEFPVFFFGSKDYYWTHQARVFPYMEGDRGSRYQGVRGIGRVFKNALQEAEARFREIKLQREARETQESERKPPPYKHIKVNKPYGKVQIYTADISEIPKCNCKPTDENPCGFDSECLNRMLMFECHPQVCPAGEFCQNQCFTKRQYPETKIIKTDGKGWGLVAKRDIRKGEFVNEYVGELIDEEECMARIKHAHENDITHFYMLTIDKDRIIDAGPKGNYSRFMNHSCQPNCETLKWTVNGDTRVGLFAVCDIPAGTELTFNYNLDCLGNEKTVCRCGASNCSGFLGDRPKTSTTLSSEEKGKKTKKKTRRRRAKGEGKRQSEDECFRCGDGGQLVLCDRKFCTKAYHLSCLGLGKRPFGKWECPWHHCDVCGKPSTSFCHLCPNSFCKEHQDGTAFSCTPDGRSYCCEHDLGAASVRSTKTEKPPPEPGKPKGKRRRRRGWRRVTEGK
# UHRF1 binding = UHRF1 methylated DNA binding inhibitors, primary screen, counter-screen for MBD2 inhibitor project, biochemical, TR-FRET, human UHRF1, single concentration; 370,000 compounds, 0.75% hits; inhibition, % at 4.4 µM; E3 ubiquitin-protein ligase UHRF1 (Homo sapiens), Q96T88; UHRF1 binding to methylated oligo; in the data active = inhibition above about 21%;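 also: UHRF1 SRA domain binding a hemimethylated CpG hairpin DNA probe; 0% = median of test compound wells and 100% = reference inhibitor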
# * = called active by the depositor; . = no result shown. Hits are enriched below; roughly 1.8% of the tested compounds scored in any of these assays.
SMILES,TDP2 absorb,MBD2 DNA inh,CASP6 VEID inh,LEDGF integ inh,NSD2 HMT inh,UHRF1 binding
C[C@H](CO)N1C[C@H](C)[C@H](CN(C)C(=O)c2ccncc2)OCCCC[C@H](C)Oc2ccc(NS(=O)(=O)c3ccc(F)cc3)cc2C1=O,.,.,-3.1,.,.,.
CSCc1c(C(=O)OCC(=O)c2ccc[nH]2)oc2ccccc12,-2.6,11.7,4.8,19.4*,-1.7,19.3
CN(C)S(=O)(=O)c1ccc(Cl)c(C(=O)Nc2nc3ccccc3[nH]2)c1,2.5,2.0,4.0,-1.9,-4.5,39.0*
COc1ccc2nccnc2c1[N+](=O)[O-],-0.9,-5.8,-1.2,4.6,-1.4,30.3*
Cc1ccc(C)c(S(=O)(=O)NCc2ccc(C(=O)N3CCN(C)CC3)cc2)c1,4.5,9.4,.,-0.7,4.2,3.1
COc1ccc(C(=O)OCC(=O)c2cc(OC)ccc2OC)c(OC)c1,-11.4,3.7,.,3.3,-1.1,5.3
C[C@H](NC(=O)[C@H]1[C@H](CO)[C@H]2Cn3c(cccc3=O)[C@H]2N1CC1CC1)c1ccccc1,.,.,1.9,.,.,.
CSc1ccc(C=NNc2ccc(S(=O)(=O)Nc3ccccc3C(=O)O)cc2[N+](=O)[O-])cc1,0.3,4.3,40.8*,1.9,3.1,0.6
CCc1cccc(OCCn2nc(C(=O)O)c3ccccc3c2=O)c1,-3.5,2.8,3.4,-2.7,-1.2,1.6
Cn1cnc(S(=O)(=O)N[C@H]2C=C[C@@H](CC(=O)N3CCN(c4ccccc4)CC3)O[C@@H]2CO)c1,.,.,-2.3,.,.,.
CCCCCC(=O)NC(=S)Nc1ccccc1C(=O)OC,4.6,11.8,.,5.9,1.0,24.5*
O=C(CSc1nc2ccccc2c(=O)n1-c1ccccc1)N1CCc2ccccc2C1,4.1,6.9,.,0.5,9.1,28.0*
CNC[C@H]1Oc2ccc(NC(=O)C3CCCCC3)cc2CC(=O)N([C@@H](C)CO)C[C@@H]1C,.,.,0.8,.,.,.
Cn1c(=O)[nH]c(=O)c2[nH]c(NCCCN3CCOCC3)nc21,1.9,4.7,.,-0.1,.,23.0*
COc1cccc(/C=N/N2CCOCC2)c1O,0.3,-0.1,2.4,0.7,1.7,-0.8
Cc1ccc(NC(=O)COc2ccc3oc4c(c3c2)CCCC4)nc1,0.4,6.1,.,2.5,-1.2,25.5*
COc1ccc(-c2csc(NC(=O)CSCc3c(C)noc3C)n2)cc1OC,-2.2,-0.8,59.8*,3.1,2.4,-0.2
N#C/C(=N/Nc1ccc(OC(F)(F)F)cc1)C(N)=S,-15.4,2.8,5.5,-3.6,13.4,31.0*
CCS(=O)(=O)N[C@H]1CC[C@@H](CC(=O)NCc2ccccn2)O[C@H]1CO,.,.,23.1,.,.,.
CCOC(=O)N1CCN(C(=O)COc2ccccc2[N+](=O)[O-])CC1,0.2,-6.6,0.9,3.5,1.1,-0.5
CO[C@H]1CN(C)C(=O)c2ccc(NS(C)(=O)=O)cc2OC[C@@H](C)N(CCC(F)(F)F)C[C@@H]1C,.,.,1.3,.,.,.
Cc1ccc2nc(N3C(=O)C(O)=C(C(=O)c4ccc(C)o4)C3c3ccco3)sc2c1 (centres undefined),2.8,-4.7,47.6*,7.6,1.5,0.1
CCc1nc2c(c(=O)c3ccccc3n2C)c(=O)n1C1CCCCCC1,-6.0,1.2,.,-2.0,7.5,59.4*
COc1ccc(CNC(=O)C[C@H]2C[C@H](C(=O)N3CCCCC3)[C@@]3(C)c4[nH]c5ccc(Cl)cc5c4CCN3C2=O)cc1OC,-2.4,11.1,3.5,-3.8,.,21.0*
Cc1ccc(NC(=O)C2CCN(S(=O)(=O)c3ccc4c(c3)OCCCO4)CC2)nc1,2.5,5.5,2.8,-1.0,13.9,33.7*
SMILES,TDP2 absorb,MBD2 DNA inh,CASP6 VEID inh,LEDGF integ inh,NSD2 HMT inh,UHRF1 binding
Cc1ccccc1OC1(C)CCN(Cc2ccc(-c3ccccn3)cc2)C1 (centres undefined),10.0,0.7,84.5*,-2.4,1.2,5.1
Cc1cc(NC(=O)CCC(=O)N(C(C(=O)NC(C)(C)C)c2ccccc2Cl)C(C)(C)C)no1 (centres undefined),-2.5,5.6,0.5,-0.5,-2.3,25.2*
CN(Cc1ccccc1)C(=O)C1CCC(CNS(=O)(=O)c2cccc3cccnc23)CC1 (centres undefined),-4.0,3.8,2.5,-1.0,-2.4,31.8*
C/C(=N\NC(=O)c1ccccc1C)c1ccc(NC(=O)c2cccs2)cc1,-0.7,-1.0,.,-0.8,-8.6,38.8*
O=C(Cn1cc(COc2ccc(Br)cc2[N+](=O)[O-])nn1)c1ccc(O)cc1,-4.0,7.7,12.6,-0.7,.,23.9*
Nc1c(N)c2ccccc2oc1=O,-6.9,6.0,.,-2.5,0.6,-1.5
CCNC(=O)C[C@H]1CC[C@H](NC(=O)C2CCC2)[C@@H](CO)O1,.,.,1.8,.,.,.
CSc1ccccc1NC(=O)CN(C)C(=O)COc1cccc2cccnc12,-2.2,-7.5,45.4*,8.2,.,-7.4
CC(=O)c1ccc(NC(=O)Nc2cccc(Cl)c2)cc1,4.8,-1.6,.,0.6,-5.9,-2.4
COc1cc(-c2cccc([C@H]3[C@@H]4C=CC[C@@H](C)[C@@H]4C(=O)N3Cc3ccccc3)c2)cc(OC)c1OC,-7.9,6.3,-0.5,0.6,.,45.5*
CC1(C)C2CCC1(C)C(NC(=O)/C=C/c1ccccc1)C2 (centres undefined),-4.3,-5.4,3.0,-2.0,-2.7,25.4*
COc1ccccc1C#Cc1ccc([C@@H]2[C@H]3CN(C(=O)C4CC4)CCCCN3[C@H]2CO)cc1,.,.,-1.8,.,.,.
CCN(CC)C1CCN(Cc2c(C(=O)N3CCCCCCC3)nc3ccc(Cl)cn23)C1 (centres undefined),2.1,-3.5,64.3*,-2.8,42.0,-0.8
CCOC(=O)C1=C(COC(=O)c2sccc2C)NC(=O)NC1C (centres undefined),1.0,10.1,1.1,-3.4,-4.7,5.5
CC(=O)NCCc1c[nH]c2ccc(OCc3ccccc3)cc12,-7.4,2.7,4.5,-5.6,1.1,7.3
